In ChEMBL document CHEMBL1155506 (J Med Chem, 2010):
pIC50, pKi: −log10 of the molar value. The source made the active and inactive calls. The calls are words filed in the database; no cut-off is given here.

What was measured:
[1] = molecular target: T1, 5-hydroxytryptamine receptor 2A (Homo sapiens, UniProt P28223); experiment: Displacement of [125I]DOI from human recombinant 5HT2A receptor expressed in HEK293 cells by scintillation counting; type: cell-based
Summary of the method: (§1)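 Crude plasma membranes from HEK293 cells stably expressing the human receptor (5–25 μg protein), in 20 mM HEPES pH 7.4 with 10 mM MgCl2. Incubated with 0.5 nM [125I]DOI and test compound (1 pM–10 μM) for 1 h at room temperature; nonspecific binding defined with 10 μM cold DOI. Filtered, washed with ice-cold Tris buffer and scintillation counted in triplicate.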

[2] = AUC (0 to last) in monkey at 10 mg/kg, po after 24 hrs by HPLC/MS/MS analysis; type: ADME, organism-based, Macaca mulatta; parameters: time 0 - last, dose 10 mg/kg, route oral; details: rhesus monkey, plasma
Summary of the method: (§2)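 Oral dose 10 mg/kg; %F calculated relative to a 2 mg/kg iv dose. Values are the mean of n = 3 animals.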

[3] = Half life in Sprague-Dawley rat at 10 mg/kg, po by HPLC/MS/MS analysis; type: ADME, organism-based; parameters: dose 10 mg/kg, route oral; details: in vivo
Summary of the method: (§3)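 Male rats fasted overnight before oral dosing; 10 mg/kg po and 2 mg/kg iv in 80% PEG400/20% phosphate buffered saline. Jugular vein blood was sampled at 0.25–21 h over 24 h, and heparin plasma was assayed by HPLC/MS/MS (MRM, positive electrospray, internal standard; LLOQ 1 ng/mL, ULOQ 2000 ng/mL). %F is taken relative to the 2 mg/kg iv dose. Mean of n = 3 animals.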

[4] = Ratio of drug level in brain to plasma in Sprague-Dawley rat at 30 mg/kg, po after 24 hrs; type: ADME, organism-based; parameters: dose 30 mg/kg, route oral; details: read-out: BPR
[5] = Cmax in monkey at 10 mg/kg, po after 24 hrs by HPLC/MS/MS assay; type: ADME, organism-based, Macaca mulatta; parameters: dose 10 mg/kg, route oral; details: rhesus monkey, in vivo; summary of the method: as §2
[6] = Volume of distribution at steady state in Sprague-Dawley rat at 2 mg/kg, iv after 24 hrs by HPLC/MS/MS analysis; type: ADME, organism-based; parameters: dose 2 mg/kg, route intravenous; details: in vivo, read-out: Vdss; summary of the method: as §3
[7] = Bioavailability in Sprague-Dawley rat at 2 mg/kg, iv after 24 hrs by HPLC/MS/MS analysis; type: ADME, organism-based; details: in vivo; summary of the method: as §3
[8] = Half life in monkey at 10 mg/kg, po by HPLC/MS/MS analysis; type: ADME, organism-based, Macaca mulatta; parameters: dose 10 mg/kg, route oral; details: rhesus monkey, in vivo; summary of the method: as §2
[9] = Volume of distribution at steady state in dog at 2 mg/kg, iv after 24 hrs by HPLC/MS/MS analysis; type: ADME, organism-based, Canis lupus familiaris; parameters: dose 2 mg/kg, route intravenous; details: in vivo, read-out: Vdss; summary of the method: as §2
[10] = Bioavailability in monkey at 2 mg/kg, iv after 24 hrs by HPLC/MS/MS analysis; type: ADME, organism-based, Macaca mulatta; details: rhesus monkey, in vivo; summary of the method: as §2
[11] = Antiplatelet activity in human platelet rich plasma assessed as inhibition of ADP-induced aggregation preincubated for 1 min before 5-HT and ADP challenge measured after 3 mins by turbidimetry
[12] = Volume of distribution at steady state in monkey at 2 mg/kg, iv after 24 hrs by HPLC/MS/MS analysis; type: ADME, organism-based, Macaca mulatta; parameters: dose 2 mg/kg, route intravenous; details: rhesus monkey, in vivo, read-out: Vdss; summary of the method: as §2
[13] = Half life in dog at 10 mg/kg, po by HPLC/MS/MS analysis; type: ADME, organism-based, Canis lupus familiaris; parameters: dose 10 mg/kg, route oral; details: in vivo; summary of the method: as §2
[14] = Total clearance in monkey at 2 mg/kg, iv after 24 hrs by HPLC/MS/MS analysis; type: ADME, organism-based, Macaca mulatta; parameters: dose 2 mg/kg, route intravenous; details: rhesus monkey, in vivo; summary of the method: as §2
[15] = molecular target: T2, 5-hydroxytryptamine receptor 2C (Homo sapiens, UniProt P28335); experiment: Displacement of [125I]DOI from human recombinant 5HT2C receptor expressed in HEK293 cells by scintillation counting; type: cell-based; summary of the method: as §1
T2 sequence (P28335 whole entry): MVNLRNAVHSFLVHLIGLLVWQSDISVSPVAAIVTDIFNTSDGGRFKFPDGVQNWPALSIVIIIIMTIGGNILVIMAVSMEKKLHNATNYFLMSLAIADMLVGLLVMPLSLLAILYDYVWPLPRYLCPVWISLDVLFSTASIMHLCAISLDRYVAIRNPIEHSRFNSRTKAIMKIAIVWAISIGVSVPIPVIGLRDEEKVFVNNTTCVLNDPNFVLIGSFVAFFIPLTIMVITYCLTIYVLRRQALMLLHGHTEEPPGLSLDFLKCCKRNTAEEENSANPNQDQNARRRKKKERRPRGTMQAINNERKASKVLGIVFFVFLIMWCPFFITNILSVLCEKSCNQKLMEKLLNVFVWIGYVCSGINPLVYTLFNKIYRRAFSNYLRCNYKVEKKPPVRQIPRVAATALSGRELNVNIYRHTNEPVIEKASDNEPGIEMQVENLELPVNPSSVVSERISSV

[16] = molecular target: Voltage-gated inwardly rectifying potassium channel KCNH2 (Homo sapiens, UniProt Q12809); experiment: Inhibition of human ERG by patch clamp assay
[17] = molecular target: T1, 5-hydroxytryptamine receptor 2A; experiment: Inverse agonist activity at human 5HT2A receptor expressed in HEK293 cells assessed as inhibition of inositol phosphate accumulation; type: functional, cell-based
[18] = Cmax in dog at 10 mg/kg, po after 24 hrs by HPLC/MS/MS assay; type: ADME, organism-based, Canis lupus familiaris; parameters: dose 10 mg/kg, route oral; details: in vivo; summary of the method: as §2
[19] = system: Canis familiaris; experiment: Ex vivo inhibition of serotonin-mediated amplification of collagen-stimulated platelet aggregation in Beagle dog at 10 mg/kg, po administered as single dose measured after 12 hrs; type: functional; details: Canis lupus familiaris
Summary of the method: (§4)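 Beagle dogs given a single oral dose of 10 mg/kg. Serotonin-mediated amplification of collagen-stimulated aggregation measured in whole blood ex vivo at 1, 6, 12 and 24 h post-dose.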

[20] = system: Canis familiaris; experiment: Ex vivo inhibition of serotonin-mediated amplification of collagen-stimulated platelet aggregation in Beagle dog at 10 mg/kg, po administered as single dose measured after 24 hrs; type: functional; details: Canis lupus familiaris; summary of the method: as §4
[21] = molecular target: T3, hERG (KCNH2) (Homo sapiens, UniProt Q12809); experiment: Inhibition of human ERG at 3 uM by patch clamp assay
[22] = system: Canis familiaris; experiment: Ex vivo inhibition of serotonin-mediated amplification of collagen-stimulated platelet aggregation in Beagle dog at 1 mg/kg, po for 10 days measured after 10 days; type: functional, organism-based; parameters: dose 1 mg/kg; details: Canis lupus familiaris
Summary of the method: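 Beagle dogs dosed orally with 1 mg/kg daily for 10 days. Serotonin-mediated amplification of collagen-stimulated aggregation then measured in whole blood ex vivo.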

[23] = system: Canis familiaris; experiment: Antithrombotic activity in Beagle dog Folts model of recurrent coronary thrombosis model assessed as inhibition of thrombosis occurrence at 0.07 mg/kg, iv bolus dose followed by continuous fusion of 1.16 ug/kg/min, iv administered after onset of thrombosis; type: functional; details: Canis lupus familiaris
Summary of the method: (§5)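 Anesthetized dogs in the Folts model of recurrent coronary thrombosis. Given 0.07 mg/kg iv bolus followed by continuous iv infusion of 1.16 μg/kg/min, either before or after onset of recurrent thrombosis. Read-out is flow-time area, compared with saline controls.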

[24] = molecular target: 5-hydroxytryptamine receptor 2B (Homo sapiens, UniProt P41595); experiment: Displacement of [125I]DOI from human recombinant 5HT2B receptor expressed in HEK293 cells by scintillation counting; type: cell-based
[25] = AUC (0 to last) in Sprague-Dawley rat at 10 mg/kg, po after 24 hrs by HPLC/MS/MS analysis; type: ADME, organism-based; parameters: time 0 - last, dose 10 mg/kg, route oral; details: plasma; summary of the method: as §3
[26] = system: Canis familiaris; experiment: Antithrombotic activity in Beagle dog Folts model of recurrent coronary thrombosis model assessed as inhibition of thrombosis occurrence at 0.07 mg/kg, iv bolus dose followed by continuous fusion of 1.16 ug/kg/min, iv administered before onset of thrombosis; type: functional; details: Canis lupus familiaris; summary of the method: as §5
[27] = AUC (0 to last) in dog at 10 mg/kg, po after 24 hrs by HPLC/MS/MS analysis; type: ADME, organism-based, Canis lupus familiaris; parameters: time 0 - last, dose 10 mg/kg, route oral; details: plasma; summary of the method: as §2
[28] = Cmax in Sprague-Dawley rat at 10 mg/kg, po after 24 hrs by HPLC/MS/MS assay; type: ADME, organism-based; parameters: dose 10 mg/kg, route oral; details: in vivo; summary of the method: as §3
[29] = Total clearance in dog at 2 mg/kg, iv after 24 hrs by HPLC/MS/MS analysis; type: ADME, organism-based, Canis lupus familiaris; parameters: dose 2 mg/kg, route intravenous; details: in vivo; summary of the method: as §2
[30] = system: Canis familiaris; experiment: Ex vivo inhibition of serotonin-mediated amplification of collagen-stimulated platelet aggregation in Beagle dog at 10 mg/kg, po administered as single dose measured after 6 hrs; type: functional; details: Canis lupus familiaris; summary of the method: as §4
[31] = Antiplatelet activity in dog platelet rich plasma assessed as inhibition of ADP-induced aggregation treated 10 mins after ADP challenge measured after 3 mins by turbidimetry; type: functional; details: Canis lupus familiaris
[32] = Total clearance in Sprague-Dawley rat at 2 mg/kg, iv after 24 hrs by HPLC/MS/MS analysis; type: ADME, organism-based; parameters: dose 2 mg/kg, route intravenous; details: in vivo; summary of the method: as §3
[33] = system: Canis familiaris; experiment: Ex vivo inhibition of serotonin-mediated amplification of collagen-stimulated platelet aggregation in Beagle dog at 10 mg/kg, po administered as single dose measured after 1 hr; type: functional, organism-based; parameters: dose 10 mg/kg; details: Canis lupus familiaris; summary of the method: as §4
[34] = Bioavailability in dog at 2 mg/kg, iv after 24 hrs by HPLC/MS/MS analysis; type: ADME, organism-based, Canis lupus familiaris; details: in vivo; summary of the method: as §2
[35] = molecular target: T3, hERG (KCNH2); experiment: Inhibition of human ERG at 1 uM by patch clamp assay

T1 sequence (P28223 whole entry): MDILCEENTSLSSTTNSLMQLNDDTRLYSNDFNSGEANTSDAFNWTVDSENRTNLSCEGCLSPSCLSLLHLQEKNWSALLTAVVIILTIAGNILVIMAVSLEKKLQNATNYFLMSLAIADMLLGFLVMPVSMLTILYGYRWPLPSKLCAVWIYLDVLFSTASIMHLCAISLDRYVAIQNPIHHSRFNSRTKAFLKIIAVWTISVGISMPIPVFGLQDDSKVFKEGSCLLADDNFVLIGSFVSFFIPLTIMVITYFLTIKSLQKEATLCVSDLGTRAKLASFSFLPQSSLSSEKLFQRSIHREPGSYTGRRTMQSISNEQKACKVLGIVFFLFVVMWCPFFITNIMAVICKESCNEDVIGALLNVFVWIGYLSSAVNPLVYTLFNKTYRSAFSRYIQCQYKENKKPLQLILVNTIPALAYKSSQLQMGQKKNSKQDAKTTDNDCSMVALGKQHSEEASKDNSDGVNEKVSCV
T3 sequence (Q12809 whole entry): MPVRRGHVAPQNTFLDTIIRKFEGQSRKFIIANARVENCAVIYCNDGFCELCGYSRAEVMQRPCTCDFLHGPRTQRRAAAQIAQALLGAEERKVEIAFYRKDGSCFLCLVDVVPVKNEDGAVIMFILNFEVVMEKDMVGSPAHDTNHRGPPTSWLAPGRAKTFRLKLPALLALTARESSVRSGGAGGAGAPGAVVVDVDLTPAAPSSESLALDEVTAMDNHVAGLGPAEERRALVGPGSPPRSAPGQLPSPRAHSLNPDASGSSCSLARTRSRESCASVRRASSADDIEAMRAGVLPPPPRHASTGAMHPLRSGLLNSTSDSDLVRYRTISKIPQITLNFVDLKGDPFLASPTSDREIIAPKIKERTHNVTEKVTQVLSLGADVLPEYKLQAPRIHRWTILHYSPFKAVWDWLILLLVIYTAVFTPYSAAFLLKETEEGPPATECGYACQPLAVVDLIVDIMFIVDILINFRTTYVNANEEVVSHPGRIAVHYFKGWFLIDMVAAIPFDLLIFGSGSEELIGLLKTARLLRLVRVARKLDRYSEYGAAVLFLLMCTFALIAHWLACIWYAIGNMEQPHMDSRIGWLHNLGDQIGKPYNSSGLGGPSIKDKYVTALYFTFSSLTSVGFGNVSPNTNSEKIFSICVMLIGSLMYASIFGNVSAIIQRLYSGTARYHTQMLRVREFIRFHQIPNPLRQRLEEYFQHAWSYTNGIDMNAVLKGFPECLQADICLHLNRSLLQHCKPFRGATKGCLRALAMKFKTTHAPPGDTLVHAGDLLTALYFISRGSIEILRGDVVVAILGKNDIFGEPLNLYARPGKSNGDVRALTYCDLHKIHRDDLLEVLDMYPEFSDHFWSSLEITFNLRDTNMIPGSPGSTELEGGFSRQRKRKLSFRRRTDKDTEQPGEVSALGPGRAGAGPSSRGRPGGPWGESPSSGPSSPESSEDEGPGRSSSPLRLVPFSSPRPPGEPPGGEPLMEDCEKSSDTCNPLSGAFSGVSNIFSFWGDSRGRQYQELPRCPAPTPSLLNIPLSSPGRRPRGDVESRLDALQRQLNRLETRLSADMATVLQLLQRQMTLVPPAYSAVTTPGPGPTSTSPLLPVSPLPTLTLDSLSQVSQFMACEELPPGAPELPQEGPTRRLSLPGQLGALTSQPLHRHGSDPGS
Voltage-gated inwardly rectifying potassium channel KCNH2, sequence (Q12809 whole entry): as above
5-hydroxytryptamine receptor 2B, sequence (P41595 whole entry): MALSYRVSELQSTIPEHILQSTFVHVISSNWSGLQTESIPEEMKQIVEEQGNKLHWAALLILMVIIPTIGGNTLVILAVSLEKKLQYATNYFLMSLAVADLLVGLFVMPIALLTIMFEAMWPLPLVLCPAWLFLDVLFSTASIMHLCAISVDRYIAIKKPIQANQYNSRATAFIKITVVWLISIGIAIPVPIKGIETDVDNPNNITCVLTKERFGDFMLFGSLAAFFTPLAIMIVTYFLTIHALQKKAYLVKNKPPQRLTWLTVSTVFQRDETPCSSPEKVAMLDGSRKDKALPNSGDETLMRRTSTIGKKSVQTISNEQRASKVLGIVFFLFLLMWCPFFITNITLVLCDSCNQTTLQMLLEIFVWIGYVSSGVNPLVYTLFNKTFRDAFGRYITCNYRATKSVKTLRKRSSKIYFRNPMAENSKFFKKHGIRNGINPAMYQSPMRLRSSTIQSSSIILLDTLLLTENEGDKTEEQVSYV

SMILES: COc1cccc(C(=O)Nc2ccc(OCCN3CCOCC3)c(-c3ccnn3C)c2)c1 [TEMANOGREL]
- pKi [1]: 8.31
- AUC(0-t) at 24 h [2]: 1920 ng·h/mL
- half-life [3]: 1 h
- Kp at 24 h [4]: 0.05
- Cmax [5]: 1460 ng/mL
- Vd [6]: 29 L/kg
- bioavailability [7]: 10%
- half-life [8]: 2.1 h
- Vd [9]: 1.3 L/kg
- bioavailability [10]: 16%
- pIC50 [11]: 8.06
- Vd [12]: 0.6 L/kg
- half-life [13]: 0.9 h
- clearance [14]: 15 mL/min/kg
- pKi [15]: < 5.00
- pIC50 [16]: 4.96
- pIC50 [17]: 8.28
- Cmax [18]: 2280 ng/mL
- inhibition in vivo at 10 mg/kg [19]: 57%
- inhibition in vivo at 10 mg/kg [20]: 58%
- inhibition at 3 µM [21]: 32%
- inhibition [22]: Active
- inhibition in vivo at 0.07 mg/kg [23]: 58%
- pKi [24]: < 5.00
- AUC(0-t) at 24 h [25]: 43 ng·h/mL
- inhibition in vivo at 0.07 mg/kg [26]: 58%
- AUC(0-t) at 24 h [27]: 3540 ng·h/mL
- Cmax [28]: 58 ng/mL
- clearance [29]: 20 mL/min/kg
- inhibition in vivo at 10 mg/kg [30]: 86%
- pIC50 [31]: 7.64
- clearance [32]: 367 mL/min/kg
- inhibition [33]: Active
- bioavailability [34]: 45%

SMILES: Cn1nccc1-c1cc(NC(=O)c2ccc(F)cc2F)ccc1OCCN1CCOCC1
- pKi [1]: 8.07
- half-life [3]: 1.5 h
- inhibition at 1 µM [35]: 16%
- Vd [6]: 11.7 L/kg
- bioavailability [7]: 22%
- pIC50 [11]: 7.57
- pKi [15]: < 5.00
- pIC50 [16]: 5.39
- AUC(0-t) at 24 h [25]: 171 ng·h/mL
- Cmax [28]: 56 ng/mL
- clearance [32]: 233 mL/min/kg

SMILES: Cn1nccc1-c1cc(NC(=O)c2ccc(C(F)(F)F)cc2)ccc1OCCN1CCOCC1
- pKi [1]: 8.62
- inhibition at 1 µM [35]: 33%
- pIC50 [11]: 7.21
- pKi [15]: 5.23
